Laboratory results published in PMC8361970 (Pediatric Diabetes, 2021).

How the values were obtained:
Format in all cases: in vivo, human
[1] = test system: children and adolescents (6–17 years) with type 1 diabetes, insulin-induced hypoglycemia; settings: for Mean PG increase from baseline after 30 min: 30 min after single SC dose, full analysis set; for IV glucose rescue required (participants): within 45 min of single SC dose
Outline: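 After an overnight fast, IV insulin glulisine was infused until PG fell below 80 mg/dL. Five min later, if PG was 54–80 mg/dL, a single SC injection was given. Central-lab PG was taken pre-dose and at 4–45 min (60 min if ≥21 kg). Change from baseline was analysed by ANCOVA (treatment, age group, injection site; baseline PG covariate), with PG at rescue carried forward.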

[2] = test system: children and adolescents (6–17 years) with type 1 diabetes; assay: Phase 3 trial: adverse events; settings: for Duration of nausea AEs / Duration of vomiting AEs: majority of events; for Onset of nausea AEs after dosing: most AEs of nausea
[3] = test system: children and adolescents (6–17 years) with type 1 diabetes; assay: Phase 3 trial: anti-drug antibodies; settings: the one positive participant

Anti-drug antibody titer [3]	Cross-reaction of anti-drug antibodies with glucagon [3]	Neutralizing activity of anti-drug antibodies [3]	Substance	Mean PG increase from baseline after 30 min [1] [mg/dL]	IV glucose rescue required (participants) [1]	Duration of nausea AEs [2]	Duration of vomiting AEs [2]	Onset of nausea AEs after dosing [2] [h]
low titer	did not cross‐react with glucagon	No neutralizing activity was detected	dasiglucagon	98.2	none	less than 2 h	less than 5 min	1.5 to 3
–	–	–	glucagon [reference compound]	8440	none	less than 2 h	less than 5 min	1.5 to 3
